From ChEMBL document CHEMBL3808290, “Discovery of Potent, Orally Bioavailable Inhibitors of Human Cytomegalovirus” (ACS Med Chem Lett, 2016)
≈ marks a conversion by molar mass, not a printed value.

Assays:
Cytochrome P450 2C8 = biological target: T1, Cytochrome P450 2C8 (Homo sapiens, UniProt P10632); assay: Inhibition of CYP2C8 (unknown origin); assay type: ADME
T1 sequence (P10632 whole entry): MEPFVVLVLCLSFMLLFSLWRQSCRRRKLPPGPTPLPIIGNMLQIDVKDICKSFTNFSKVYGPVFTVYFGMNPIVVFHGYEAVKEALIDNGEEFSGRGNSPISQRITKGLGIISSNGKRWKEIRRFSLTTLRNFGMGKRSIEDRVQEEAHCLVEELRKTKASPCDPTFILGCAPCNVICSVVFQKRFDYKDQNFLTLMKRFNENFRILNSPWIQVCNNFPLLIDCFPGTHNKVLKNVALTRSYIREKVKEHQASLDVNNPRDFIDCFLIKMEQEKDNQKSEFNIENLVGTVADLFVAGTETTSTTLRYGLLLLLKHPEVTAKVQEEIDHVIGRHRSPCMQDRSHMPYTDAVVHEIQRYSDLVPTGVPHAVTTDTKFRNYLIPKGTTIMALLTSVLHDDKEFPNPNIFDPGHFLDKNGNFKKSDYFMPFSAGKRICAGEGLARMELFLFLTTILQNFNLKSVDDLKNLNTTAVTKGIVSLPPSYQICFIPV

Human betaherpesvirus 5 [1] = assay: Antiviral activity against HCMV AD169 assessed as inhibition of viral infection in human MRC5 cells by RT-qPCR method; assay type: functional, organism-based; settings: Human betaherpesvirus 5, AD169, MRC5
Summary of the method: (§1)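 Infected cells were treated with compound added at the same time as virus, so only a single cycle of viral replication is scored. Viral replication was read by RT-qPCR and EC50 was taken as the half-maximal effect concentration. Each value is at least the mean of duplicate experiments, each run in triplicate.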

Cytochrome P450 2C9 = Cytochrome P450 2C9 (Homo sapiens, UniProt P11712); assay: Inhibition of CYP2C9 (unknown origin); assay type: ADME
Cytochrome P450 2C9, sequence (P11712 whole entry): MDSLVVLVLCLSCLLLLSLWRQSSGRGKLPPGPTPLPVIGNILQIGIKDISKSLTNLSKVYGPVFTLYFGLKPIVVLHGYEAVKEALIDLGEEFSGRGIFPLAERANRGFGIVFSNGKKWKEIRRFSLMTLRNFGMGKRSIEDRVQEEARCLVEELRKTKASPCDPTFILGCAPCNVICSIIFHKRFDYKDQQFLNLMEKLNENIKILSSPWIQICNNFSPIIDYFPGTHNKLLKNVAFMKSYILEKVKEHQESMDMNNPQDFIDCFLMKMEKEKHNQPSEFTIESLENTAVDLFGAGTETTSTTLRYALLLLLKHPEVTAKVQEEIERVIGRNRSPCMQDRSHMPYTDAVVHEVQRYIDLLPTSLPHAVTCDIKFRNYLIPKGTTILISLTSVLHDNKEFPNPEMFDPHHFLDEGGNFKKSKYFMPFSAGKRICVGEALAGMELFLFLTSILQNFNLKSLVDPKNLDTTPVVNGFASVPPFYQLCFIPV

[2] = Solubility of the compound at pH 6.8; assay type: physicochemical; settings: buffer
Cytochrome P450 3A4 = Cytochrome P450 3A4 (Homo sapiens, UniProt P08684); assay: Inhibition of CYP3A4 (unknown origin); assay type: ADME
Cytochrome P450 3A4, sequence (P08684 whole entry): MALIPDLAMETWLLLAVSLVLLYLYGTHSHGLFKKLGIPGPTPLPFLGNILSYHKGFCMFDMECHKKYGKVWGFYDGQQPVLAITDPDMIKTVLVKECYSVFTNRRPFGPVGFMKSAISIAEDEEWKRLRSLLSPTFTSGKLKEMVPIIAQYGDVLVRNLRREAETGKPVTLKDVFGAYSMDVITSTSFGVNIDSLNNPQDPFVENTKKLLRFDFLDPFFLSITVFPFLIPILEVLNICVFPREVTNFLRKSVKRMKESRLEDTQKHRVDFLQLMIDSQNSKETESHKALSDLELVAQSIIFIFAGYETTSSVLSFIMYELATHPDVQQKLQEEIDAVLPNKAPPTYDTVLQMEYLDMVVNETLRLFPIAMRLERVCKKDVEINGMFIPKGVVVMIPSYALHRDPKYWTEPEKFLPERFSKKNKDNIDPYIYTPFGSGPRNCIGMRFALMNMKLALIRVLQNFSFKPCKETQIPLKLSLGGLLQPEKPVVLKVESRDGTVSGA

[3] = Half life of compound in human liver microsomes; assay type: ADME
Human betaherpesvirus 5 [4] = assay: Antiviral activity against HCMV AD169 infected in human MRC5 cells by CPE assay; assay type: functional, organism-based; settings: Human betaherpesvirus 5, AD169, MRC5
Summary of the method: (§2)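 MRC-5 fibroblasts were infected with HCMV and inhibition was read as protection from virus-induced cytopathic effect. EC50 is the half-maximal effect concentration, averaged over at least duplicate experiments, each run in triplicate.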

[5] = Cytotoxicity against human MRC5 cells; assay type: cell-based
Liver microsome = assay: Metabolic stability in human liver microsomes assessed as compound hydrolysis in absence of NADPH
Salmonella typhimurium = assay: Genotoxicity in Salmonella typhimurium by Ames test; assay type: toxicity, organism-based; settings: salmonella enterica subsp. enterica serovar typhimurium
Human betaherpesvirus 5 [6] = assay: Antiviral activity against HCMV TR infected in human MRC5 cells by CPE assay; assay type: functional, organism-based; settings: Human betaherpesvirus 5, TR; summary of the method: as §2
Cytochrome P450 2D6 = Cytochrome P450 2D6 (Homo sapiens, UniProt P10635); assay: Inhibition of CYP2D6 (unknown origin); assay type: ADME
Cytochrome P450 2D6, sequence (P10635 whole entry): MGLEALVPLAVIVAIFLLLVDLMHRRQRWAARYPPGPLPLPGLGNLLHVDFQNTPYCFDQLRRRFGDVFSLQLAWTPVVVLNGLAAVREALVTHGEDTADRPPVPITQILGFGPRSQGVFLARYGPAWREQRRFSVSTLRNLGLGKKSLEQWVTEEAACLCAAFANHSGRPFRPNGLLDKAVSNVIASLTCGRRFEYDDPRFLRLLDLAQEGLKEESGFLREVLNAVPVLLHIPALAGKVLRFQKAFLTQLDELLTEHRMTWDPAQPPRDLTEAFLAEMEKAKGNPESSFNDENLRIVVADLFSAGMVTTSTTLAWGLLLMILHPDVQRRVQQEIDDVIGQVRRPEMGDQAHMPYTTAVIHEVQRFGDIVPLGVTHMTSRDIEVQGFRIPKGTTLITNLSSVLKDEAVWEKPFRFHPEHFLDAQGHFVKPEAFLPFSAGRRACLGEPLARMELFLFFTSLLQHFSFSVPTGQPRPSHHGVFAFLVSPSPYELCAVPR

[7] = Apparent permeability across apical to basolateral side in human Caco2 cells; assay type: ADME, cell-based; settings: Caco-2
Human betaherpesvirus 5 [8] = assay: Antiviral activity against HCMV VR1814 assessed as inhibition of viral infection in human MRC5 cells by RT-qPCR method; assay type: functional, organism-based; settings: Human betaherpesvirus 5, VR1814, MRC5; summary of the method: as §1
Human betaherpesvirus 5 [9] = assay: Antiviral activity against HCMV VR1814 assessed as inhibition of viral infection in human ARPE19 cells by RT-qPCR method; assay type: functional, organism-based; settings: Human betaherpesvirus 5, VR1814, ARPE-19; summary of the method: as §1
Human betaherpesvirus 5 [10] = assay: Antiviral activity against HCMV TB40 assessed as inhibition of viral infection in human MRC5 cells by RT-qPCR method; assay type: functional, organism-based; settings: Human betaherpesvirus 5, TB40, MRC5; summary of the method: as §1
[11] = Volume of distribution at steady state in rat; assay type: ADME, organism-based; settings: in vivo, read-out: Vdss
Human betaherpesvirus 5 [12] = assay: Antiviral activity against HCMV VR1814 infected in human ARPE19 cells after 72 hrs by cell-to-cell spread assay; assay type: functional, organism-based; settings: Human betaherpesvirus 5, VR1814, ARPE-19, 72 h
Summary of the method: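 ARPE-19 cells were infected and replication ran for 24 h. Medium and free virus were then removed, and Cytogam neutralizing antibody plus fresh medium were added. After 48 h, allowing one full replication cycle, compounds were added. After a further 72 h, infected nuclei were stained with fluorescent anti-IE1 antibody and clusters imaged. IC50 came from dose-response curves, averaging at least duplicate experiments run in triplicate.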

[13] = Oral bioavailability in rat; assay type: ADME, organism-based; settings: in vivo
[14] = Half life of compound in rat; assay type: ADME, organism-based; settings: in vivo
Human betaherpesvirus 5 [15] = assay: Antiviral activity against HCMV TR assessed as inhibition of viral infection in human MRC5 cells by RT-qPCR method; assay type: functional, organism-based; settings: Human betaherpesvirus 5, TR; summary of the method: as §1

| IC50 (Cytochrome P450 2C9) [nM] | solubility [2] [µg/mL] | IC50 (Cytochrome P450 3A4) [nM] | half-life [3] [h] | Stability (Liver microsome) | Structure (SMILES) | EC50 (Human betaherpesvirus 5 [1]) [nM] | EC50 (Human betaherpesvirus 5 [4]) [nM] | CC50 [5] [nM] | Activity (Salmonella typhimurium) | also measured |
| --- | --- | --- | --- | --- | --- | --- | --- | --- | --- | --- |
|  |  |  | 0.233 |  | O=C(Nc1ccc(NC(=O)c2ccco2)cc1)c1ccc(Cl)c(C(F)(F)F)c1 |  | 340 | > 57000 |  |  |
|  | 1.9 (≈ 5.65 µM) | > 30000 | 0.2 |  | COc1cccc(C(=O)Nc2ccc(NC(=O)c3ccco3)cc2)c1 | 2500 | 4000 | > 82000 |  | EC50 (Human betaherpesvirus 5 [6]): 8200 nM; IC50 (Cytochrome P450 2D6): > 30000 nM; Papp A→B [7]: 11 ×10⁻⁶ cm/s |
| 1400 | < 0.1 | > 30000 | > 2 |  | CC(C)OC(c1cccc(C(F)(F)F)c1)c1nc(-n2ccc(NC(=O)c3cscn3)cc2=O)c[nH]1 (stereo unspecified) | 110 |  |  |  | IC50 (Cytochrome P450 2C8): 180 nM |
|  |  |  | 1.83 |  | O=C(Nc1ccc(/N=C(\S)Nc2cc(C(F)(F)F)cc(C(F)(F)F)c2)cc1)c1csnn1 |  | 250 | 36000 |  |  |
|  |  |  | 1.63 |  | COc1cccc(C(=O)Nc2ccc(NC(=O)c3cocn3)cc2)c1 |  | 4400 | > 57000 |  |  |
|  |  |  | 0.567 |  | COc1cccc(C(=O)Nc2ccc(NC(=O)c3csnn3)cc2)c1 |  | 3000 | > 57000 |  |  |
|  |  |  |  | Stable | O=C(Cc1ccc(NC(=O)c2cscn2)nc1)Nc1cc(C(F)(F)F)cc(C(F)(F)F)c1 |  | 440 | > 57000 | Toxic |  |
|  |  |  |  | Unstable | O=C(Nc1ccc(-c2c[nH]c(-c3cc(C(F)(F)F)cc(C(F)(F)F)c3)n2)cc1)c1cscn1 |  | 130 | 7800 | Toxic |  |
|  |  |  |  | Unstable | O=C(Nc1ccc2nc(NCc3cc(C(F)(F)F)cc(C(F)(F)F)c3)sc2c1)c1cscn1 |  | 430 | > 57000 | Toxic |  |
|  |  |  |  | Stable | O=C(Cn1ccc(NC(=O)c2cscn2)cc1=O)Nc1cc(C(F)(F)F)cc(C(F)(F)F)c1 |  | 440 | 28000 | Non-toxic |  |
|  |  |  |  | Stable | O=C(Cc1cc(C(F)(F)F)cc(C(F)(F)F)c1)Nc1ccc2nc(NC(=O)c3cscn3)sc2c1 |  | 250 | > 57000 | Toxic |  |
|  |  |  |  | Stable | O=C(Nc1ccc2nc(Cc3cc(C(F)(F)F)cc(C(F)(F)F)c3)[nH]c2c1)c1cscn1 |  | 2300 | > 57000 | Toxic |  |
| 150 | < 0.1 | > 30000 | 0.267 |  | CC(C)CC(O)(c1cccc(C(F)(F)F)c1)c1nc(-n2ccc(NC(=O)c3cscn3)cc2=O)c[nH]1 (stereo unspecified) | 28 |  |  |  |  |
| 31 | < 0.1 | > 30000 | > 2 |  | CC(c1cccc(C(F)(F)F)c1)c1nc(-n2ccc(NC(=O)c3cscn3)cc2=O)c[nH]1 (stereo unspecified) | 150 |  |  |  |  |
| 3000 | 76 (≈ 160 µM) | > 30000 | > 2 |  | CC(O)(c1cccc(C(F)(F)F)c1)c1nc(-n2ccc(NC(=O)c3cscn3)cc2=O)c[nH]1 (stereo unspecified) | 540 |  |  |  | IC50 (Cytochrome P450 2C8): 4700 nM; EC50 (Human betaherpesvirus 5 [8]): 910 nM; IC50 (Cytochrome P450 2D6): 17000 nM; EC50 (Human betaherpesvirus 5 [9]): 1700 nM; EC50 (Human betaherpesvirus 5 [10]): 250 nM; Vd [11]: 2.5 L; EC50 (Human betaherpesvirus 5 [12]): 800 nM; bioavailability [13]: 72%; half-life [14]: 1.9 h; EC50 (Human betaherpesvirus 5 [15]): 470 nM |

Further lines, the compound ahead of its results:

| Structure (SMILES) | IC50 (Cytochrome P450 2C9) [nM] | solubility [2] [µg/mL] | IC50 (Cytochrome P450 3A4) [nM] | half-life [3] [h] | Stability (Liver microsome) | EC50 (Human betaherpesvirus 5 [1]) [nM] | EC50 (Human betaherpesvirus 5 [4]) [nM] | CC50 [5] [nM] | Activity (Salmonella typhimurium) | also measured |
| --- | --- | --- | --- | --- | --- | --- | --- | --- | --- | --- |
| Cc1cccc(C(C)(O)c2nc(-n3ccc(NC(=O)c4cscn4)cc3=O)c[nH]2)c1 (stereo unspecified) | 13000 | 63 (≈ 149 µM) | > 30000 |  |  | 3600 |  |  |  | IC50 (Cytochrome P450 2C8): 21000 nM |
| O=C(Nc1ccn(-c2cn(Cc3cccc(C(F)(F)F)c3)cn2)c(=O)c1)c1cscn1 | 2100 | < 0.16 | 1900 | > 2 |  | > 5800 |  |  |  |  |
| COc1cccc(C(=O)Nc2ccc(NC(=O)c3ccco3)cc2)c1F |  |  |  |  |  |  | 8000 | > 57000 |  |  |
| O=C(Cc1cc(C(F)(F)F)cc(C(F)(F)F)c1)Nc1ccc(NC(=O)c2cscn2)cc1 |  |  |  | 1.57 | Unstable |  | 220 | > 57000 | Toxic |  |
| O=C(Nc1ccc(NC(=O)c2ccco2)cc1)c1cccnc1 |  |  |  |  |  |  | 38000 | > 57000 |  |  |
| CC(c1cccc(C(F)(F)F)c1)n1cnc(-n2ccc(NC(=O)c3cscn3)cc2=O)c1 (stereo unspecified) | 2100 | < 0.1 |  |  |  | 2400 |  |  |  | IC50 (Cytochrome P450 2C8): 1700 nM |
| O=C(Cc1ccc(NC(=O)c2cscn2)cn1)Nc1cc(C(F)(F)F)cc(C(F)(F)F)c1 |  |  |  |  | Stable |  | 540 | > 57000 | Toxic |  |
| COc1cccc(C(=O)Nc2ccc(NC(=O)c3cncnc3)cc2)c1 |  |  |  |  |  |  | > 57000 | > 57000 |  |  |
| COc1cccc(C(=O)Nc2ccc(NC(=O)c3cscn3)cc2)c1 |  |  |  | 0.367 |  |  | 640 | > 57000 |  |  |
| O=C(Nc1ccn(-c2c[nH]c(C(O)c3cccc(C(F)(F)F)c3)n2)c(=O)c1)c1cscn1 (stereo unspecified) | 7300 |  | > 30000 | > 2 |  | 470 |  |  |  | IC50 (Cytochrome P450 2C8): 4300 nM |
| O=C(Nc1ccc(NC(=O)c2ccco2)cc1)c1cccc(Cl)c1 |  |  |  | 0.233 |  |  | 1100 | > 57000 |  |  |
| Cc1ccc(C(C)(O)c2nc(-n3ccc(NC(=O)c4cscn4)cc3=O)c[nH]2)cc1 (stereo unspecified) | 14000 | 16 (≈ 38 µM) | > 30000 | 1.2 |  | 1900 |  |  |  | IC50 (Cytochrome P450 2C8): 18000 nM |
| O=C(Cc1ccc(NC(=O)c2cscn2)cc1)Nc1cc(C(F)(F)F)cc(C(F)(F)F)c1 |  |  |  |  | Unstable |  | 130 | 36000 | Toxic |  |
